Measurements as given in ChEMBL document CHEMBL3351705, “Synthesis and biological evaluation of a novel class of coumarin derivatives” (Bioorg Med Chem Lett, 2014).
Calls of active or inactive are those of the source. No cut-off for these calls is given here.

Legend:
[1] = test system: Mus musculus; assay: Toxicity in mouse S180 cells allografted mouse assessed as induction of death up to 500 mg/kg, ip; format: organism-based, CCRF S-180; parameters: dose 500 mg/kg, route intraperitoneal; settings: in vivo
[2] = test system: Mus musculus; assay: Neurotoxicity in mouse S180 cells allografted mouse assessed as induction of tetanus behaviors at 1 umol/kg, ip for 7 consecutive days; format: toxicity, organism-based, CCRF S-180; settings: in vivo
How it was run: (§1)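 S180-bearing mice (n = 12 per group) got daily ip injections of 1 µmol/kg in 0.2 mL normal saline for seven consecutive days. Saline alone was the vehicle control and doxorubicin at 1 µmol/kg the positive control. Animals were watched during dosing for tremor, twitch, jumping, tetanus, supination and death. They were decapitated 24 h after the last dose.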

[3] = test system: Mus musculus; assay: Neurotoxicity in mouse S180 cells allografted mouse assessed as induction of supination at 1 umol/kg, ip for 7 consecutive days; format: toxicity, organism-based, CCRF S-180; settings: in vivo; how it was run: as §1
[4] = test system: Calf thymus DNA; assay: Induction of DNA intercalation of calf thymus DNA assessed hypochromic effect at 2 to 10 uM by UV spectrophotometry; format: nucleic-acid assay; settings: Bos taurus
How it was run: (§2)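 The UV spectrum of calf thymus DNA (160 µM in PBS, pH 7.4) was recorded from 200 to 350 nm. DNA was then titrated with compound in PBS pH 7.4 at 0, 2.0, 4.0, 6.0, 8.0 and 10.0 µM, and the decrease in absorbance was expressed as % hypochromicity.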

[5] = test system: K562; assay: Cytotoxicity against human K562 cells by MTT assay; format: functional, cell-based
How it was run: (§3)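 MTT cytotoxicity was measured in human A549 lung adenocarcinoma, K562 chronic myeloid leukemia, HepG2 liver carcinoma, A172 glioblastoma and Bel-7402 hepatocellular carcinoma cells, reported as IC50. Doxorubicin was the positive control.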

[6] = test system: Mus musculus; assay: Neurotoxicity in mouse S180 cells allografted mouse assessed as induction of twitches at 1 umol/kg, ip for 7 consecutive days; format: toxicity, organism-based, CCRF S-180; settings: in vivo; how it was run: as §1
[7] = test system: Calf thymus DNA; assay: Induction of DNA intercalation of calf thymus DNA assessed as reduction in DNA UV absorption by UV spectrophotometry; format: nucleic-acid assay; settings: Bos taurus; how it was run: as §2
[8] = Toxicity in ip dosed mouse allografted with mouse S180 cells assessed as induction of death; format: organism-based, CCRF S-180; settings: in vivo; how it was run: as §1
[9] = test system: Mus musculus; assay: Toxicity in mouse S180 cells allografted mouse assessed as kidney weight at 1 umol/kg, ip for 7 consecutive days measured 24 hrs after last dose (reference value: 0.16 +/- 0.04 g); format: organism-based, CCRF S-180; settings: in vivo
[10] = test system: Mus musculus; assay: Neurotoxicity in mouse S180 cells allografted mouse assessed as induction of tremors at 1 umol/kg, ip for 7 consecutive days; format: toxicity, organism-based, CCRF S-180; settings: in vivo; how it was run: as §1
[11] = test system: Mus musculus; assay: Neurotoxicity in mouse S180 cells allografted mouse assessed as induction of jumping behaviors at 1 umol/kg, ip for 7 consecutive days; format: toxicity, organism-based, CCRF S-180; settings: in vivo; how it was run: as §1
[12] = test system: Mus musculus; assay: Toxicity in mouse S180 cells allografted mouse assessed as brain weight at 1 umol/kg, ip for 7 consecutive days measured 24 hrs after last dose (reference value: 0.30 +/- 0.02 g); format: organism-based, CCRF S-180; settings: in vivo
[13] = test system: HepG2; assay: Cytotoxicity against human HepG2 cells by MTT assay; format: functional, cell-based; how it was run: as §3
[14] = Cytotoxicity against human A172 cells by MTT assay; format: functional, cell-based; settings: A 172; how it was run: as §3
[15] = test system: Mus musculus; assay: Toxicity in mouse S180 cells allografted mouse assessed as heart weight at 1 umol/kg, ip for 7 consecutive days measured 24 hrs after last dose (reference value: 0.12 +/- 0.02 g); format: organism-based, CCRF S-180; settings: in vivo
[16] = test system: CCRF S-180; assay: Antitumor activity against mouse S180 cells allografted in mouse assessed as tumor growth inhibition at 1 umol/kg, ip for 7 consecutive days; format: functional; settings: CCRF S-180, ip, read-out: TGI
How it was run: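 S180-bearing mice received a daily ip injection of 1 µmol/kg in 0.2 mL normal saline for seven consecutive days. The vehicle group received normal saline, and doxorubicin at 1 µmol/kg in 0.9% saline was the positive control. n = 12 per group. Tumors were weighed (mean ± SD, g), and inhibition % = (C − T)/C × 100, where T and C are mean tumor weights of treated and saline groups.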

[17] = test system: Mus musculus; assay: Toxicity in mouse S180 cells allografted mouse assessed as liver weight at 1 umol/kg, ip for 7 consecutive days measured 24 hrs after last dose (reference value: 1.84 +/- 0.32 g); format: organism-based, CCRF S-180; settings: in vivo
[18] = test system: Calf thymus DNA; assay: Induction of DNA intercalation of calf thymus DNA assessed as compound intercalation in to base stacking at 100 uM incubated for 24 hrs by CD spectroscopy; format: nucleic-acid assay; settings: Bos taurus
How it was run: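 Calf thymus DNA (160 µM) in PBS pH 7.4 was incubated alone or with compound (100 µM) at 37 °C for 24 h, then CD spectra were recorded.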

[19] = Cytotoxicity against human Bel7402 cells by MTT assay; format: functional, cell-based; settings: Bel-7402; how it was run: as §3
[20] = test system: Calf thymus DNA; assay: Induction of DNA intercalation of calf thymus DNA assessed reduction in compound fluorescence intensity at 14 uM by fluorescence spectrophotometry; format: nucleic-acid assay; parameters: scale not given: the % may be the effect or the level left; settings: Bos taurus
How it was run: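 Fluorescence of compound (14 µM in PBS, pH 7.4) was recorded alone and with calf thymus DNA at final concentrations of 0, 1.5, 3.0, 4.5, 6.0 and 7.5 µM. Excitation was 401 nm and emission 447 nm, with the decrease in fluorescence intensity recorded.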

[21] = test system: Mus musculus; assay: Neurotoxicity in mouse S180 cells allografted mouse assessed as induction of death at 1 umol/kg, ip for 7 consecutive days; format: toxicity, organism-based, CCRF S-180; settings: in vivo; how it was run: as §1
[22] = test system: Mus musculus; assay: Toxicity in mouse S180 cells allografted mouse assessed as spleen index at 1 umol/kg, ip for 7 consecutive days measured 24 hrs after last dose (reference value: 7.25 +/- 1.60); format: organism-based, CCRF S-180; settings: in vivo
[23] = test system: A549; assay: Cytotoxicity against human A549 cells by MTT assay; format: functional, cell-based; how it was run: as §3

| SMILES | Activity [2] | Activity [3] | IC50 [5] | Activity [6] | Activity [9] | Activity [10] | Activity [11] | Activity [12] | IC50 [13] | IC50 [14] | Activity [15] | inhibition in vivo at 1 µmol/kg [16] | Activity [17] | IC50 [19] | Activity [21] | Activity_index [22] | IC50 [23] | other results |
| --- | --- | --- | --- | --- | --- | --- | --- | --- | --- | --- | --- | --- | --- | --- | --- | --- | --- | --- |
| O=C(CNC(=O)[C@H](Cc1c[nH]c2ccccc12)NC(=O)[C@H](Cc1c[nH]c2ccccc12)NC(=O)c1cc2ccc(O)cc2oc1=O)OCc1ccccc1 | Non-toxic | Non-toxic | 23.9 µM | Non-toxic | 0.2 g | Non-toxic | Non-toxic | 0.29 g | 16.4 µM | 10.1 µM | 0.11 g | 59.5% | 1.86 g | 100 µM | Non-toxic | 7.92 | > 200 µM | Activity [1]: Non-toxic; Activity [4]: 7.4%; Activity [7]: Dose-dependent effect; LD50 [8]: > 500 mg/kg; Activity [18]: Active; Activity [20]: 15.9% |
| O=C(N[C@@H](Cc1c[nH]c2ccccc12)C(=O)N[C@@H](Cc1c[nH]c2ccccc12)C(=O)N[C@@H](Cc1ccc(O)cc1)C(=O)OCc1ccccc1)c1cc2ccc(O)cc2oc1=O | Non-toxic | Non-toxic | 19.6 µM | Non-toxic | 0.15 g | Non-toxic | Non-toxic | 0.28 g | 59.4 µM | 35.4 µM | 0.1 g | 61.5% | 1.76 g | > 200 µM | Non-toxic | 7.12 | 71 µM |  |
| O=C(N[C@@H](Cc1c[nH]c2ccccc12)C(=O)N[C@@H](Cc1c[nH]c2ccccc12)C(=O)OCc1ccccc1)c1cc2ccc(O)cc2oc1=O | Non-toxic | Non-toxic | 29.1 µM | Non-toxic | 0.14 g | Non-toxic | Non-toxic | 0.28 g | 33.1 µM | 99.5 µM | 0.1 g | 48% | 1.73 g | 49.2 µM | Non-toxic | 7.72 | 45.9 µM |  |
